Values after ≈ are worked out from the molar mass of the structure shown. Active and inactive are the calls of the source. The rule behind the calls is not given here. Bridge positions count the residues as written; N and C are the ends. Square brackets hold non-standard residues; d marks the D form. Peptide text beside a SMILES is read from it. I, II: the chains in the order shown. Nva(4-oxo) = CC(=O)C[C@H](N)C(=O)O
Experiments:
Staphylococcus aureus [1] = experiment: Antimicrobial activity against methicillin-resistant Staphylococcus aureus CCARM 3696 by radial diffusion assay incubated with chymotrypsin; format: functional, organism-based
Staphylococcus aureus [2] = experiment: Antimicrobial activity against methicillin-resistant Staphylococcus aureus CCARM 3696 by radial diffusion assay incubated with trypsin; format: functional, organism-based
Staphylococcus aureus [3] = experiment: Antimicrobial activity against methicillin-resistant Staphylococcus aureus CCARM 3696 after 18 hrs by broth dilution method; format: functional; details: CCARM 3696, 18 h
Outline: (§1)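 Broth dilution per CLSI. Bacteria were grown overnight to stationary phase in Mueller-Hinton broth and diluted in fresh MHB to 2 × 10^5 CFU/ml. Stocks at 640 μg/ml in 0.01% acetic acid were 2-fold serially diluted to 10 μg/ml, and 11 μl was added to 100 μl of bacteria. After 18 h at 37°C, MIC was the lowest concentration with no visible turbidity. Run in triplicate.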

Citrobacter freundii = experiment: Antimicrobial activity against Citrobacter freundii KCTC 2359 after 18 hrs by broth dilution method; format: functional; details: KCTC 2359, 18 h
Outline: (§2)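 Broth microdilution following CLSI recommendations. Bacteria were grown overnight to stationary phase in Mueller-Hinton broth, then diluted in fresh MHB to 2 × 10^5 CFU/ml. Peptide or antibiotic stocks of 640 μg/ml in 0.01% acetic acid were serially 2-fold diluted to 10 μg/ml, and each was added to the bacterial suspension at 11 μl per 100 μl. Plates were incubated 18 h at 37°C. MIC was taken as the lowest concentration giving no visible turbidity, in triplicate.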

Klebsiella oxytoca = experiment: Antimicrobial activity against Klebsiella oxytoca KCTC 1686 after 18 hrs by broth dilution method; format: functional; details: KCTC 1686, 18 h; outline: as §2
Pseudomonas aeruginosa = experiment: Antimicrobial activity against multidrug-resistant Pseudomonas aeruginosa CCARM 2161 after 18 hrs by broth dilution method; format: functional; details: CCARM 2161, 18 h; outline: as §1
Salmonella enterica = experiment: Antimicrobial activity against Salmonella enterica KCTC 2930 after 18 hrs by broth dilution method; format: functional; details: KCTC 2930, 18 h; outline: as §2
Bacillus subtilis = experiment: Antimicrobial activity against Bacillus subtilis KCTC 2213 after 18 hrs by broth dilution method; format: functional; details: KCTC 2213, 18 h; outline: as §2
Escherichia coli = experiment: Antimicrobial activity against Escherichia coli KCTC 1039 after 18 hrs by broth dilution method; format: functional; details: KCTC 1039, 18 h; outline: as §2
Listeria monocytogenes = experiment: Antimicrobial activity against Listeria monocytogenes KCTC 19111 after 18 hrs by broth dilution method; format: functional; details: KCTC 19111, 18 h; outline: as §2
Micrococcus luteus = experiment: Antimicrobial activity against Micrococcus luteus KCTC 9341 after 18 hrs by broth dilution method; format: functional; details: KCTC 9341, 18 h; outline: as §2
Enterococcus faecium = experiment: Antimicrobial activity against vancomycin-resistant Enterococcus faecium CCARM 5028 after 18 hrs by broth dilution method; format: functional; details: CCARM 5028, 18 h; outline: as §1

SMILES | Activity (Staphylococcus aureus [1]) | Activity (Staphylococcus aureus [2]) | MIC (Staphylococcus aureus [3]) [µg/mL] | MIC (Citrobacter freundii) [µg/mL] | MIC (Klebsiella oxytoca) [µg/mL] | MIC (Pseudomonas aeruginosa) [µg/mL] | MIC (Salmonella enterica) [µg/mL] | MIC (Bacillus subtilis) [µg/mL] | MIC (Escherichia coli) [µg/mL] | MIC (Listeria monocytogenes) [µg/mL] | MIC (Micrococcus luteus) [µg/mL] | MIC (Enterococcus faecium) [µg/mL]
CC(C)C[C@H](NC(=O)CNC(=O)[C@H](Cc1cnc[nH]1)NC(=O)[C@H](Cc1cnc[nH]1)NC(=O)[C@H](CC(C)C)NC(=O)[C@H](CC(C)C)NC(=O)[C@H](C)NC(=O)[C@H](CC(N)=O)NC(=O)[C@H](CC(C)C)NC(=O)[C@H](Cc1c[nH]c2ccccc12)NC(=O)[C@@H](N)CCCCN)C(=O)N[C@@H](CC(N)=O)C(=O)N[C@@H](CSSC[C@H](NC(=O)[C@H](CC(N)=O)NC(=O)[C@H](CC(C)C)NC(=O)CNC(=O)[C@H](Cc1cnc[nH]1)NC(=O)[C@@H](N)Cc1cnc[nH]1)C(=O)N[C@@H](C)C(=O)N[C@@H](CCCCN)C(=O)NCC(=O)N[C@H](C(=O)N[C@@H](CC(C)C)C(=O)N[C@@H](C)C(N)=O)C(C)C)C(=O)N[C@@H](C)C(=O)N[C@@H](CCCCN)C(=O)NCC(=O)N[C@H](C(=O)N[C@@H](CC(C)C)C(=O)N[C@@H](C)C(N)=O)C(C)C (I: H-KWLNALLHHGLNCAKGVLA-NH2 / II: H-HHGLNCAKGVLA-NH2; disulfide I:13-II:6) | Active | – | – | – | – | – | – | – | – | – | – | –
CC(C)C[C@H](NC(=O)CNC(=O)[C@H](Cc1cnc[nH]1)NC(=O)[C@H](Cc1cnc[nH]1)NC(=O)[C@H](CC(C)C)NC(=O)[C@H](CC(C)C)NC(=O)[C@H](C)NC(=O)[C@H](CC(N)=O)NC(=O)[C@H](CC(C)C)NC(=O)[C@H](Cc1c[nH]c2ccccc12)NC(=O)[C@@H](N)CCCCN)C(=O)N[C@@H](CC(N)=O)C(=O)N[C@@H](CSSC[C@H](NC(=O)[C@H](CC(N)=O)NC(=O)[C@H](CC(C)C)NC(=O)CNC(=O)[C@H](Cc1cnc[nH]1)NC(=O)[C@H](Cc1cnc[nH]1)NC(=O)[C@H](CC(C)C)NC(=O)[C@H](CC(C)C)NC(=O)[C@H](C)NC(=O)[C@H](CC(N)=O)NC(=O)[C@H](CC(C)C)NC(=O)[C@H](Cc1c[nH]c2ccccc12)NC(=O)[C@@H](N)CCCCN)C(=O)N[C@@H](C)C(=O)N[C@@H](CCCCN)C(=O)NCC(=O)N[C@H](C(=O)N[C@@H](CC(C)C)C(=O)N[C@@H](C)C(N)=O)C(C)C)C(=O)N[C@@H](C)C(=O)N[C@@H](CCCCN)C(=O)O (I: H-KWLNALLHHGLNCAKGVLA-NH2 / II: H-KWLNALLHHGLNCAK-OH; disulfide I:13-II:13) | – | Active | – | – | – | – | – | – | – | – | – | –
CC(=O)C[C@H](NC(=O)[C@H](CC(C)C)NC(=O)CNC(=O)[C@H](Cc1cnc[nH]1)NC(=O)[C@H](Cc1cnc[nH]1)NC(=O)[C@H](CC(C)C)NC(=O)[C@H](CC(C)C)NC(=O)[C@H](C)NC(=O)[C@H](CC(N)=O)NC(=O)[C@H](CC(C)C)NC(=O)[C@@H](N)Cc1c[nH]c2ccccc12)C(=O)N[C@@H](CSSC[C@H](NC(=O)[C@H](CC(N)=O)NC(=O)[C@H](CC(C)C)NC(=O)CNC(=O)[C@H](Cc1cnc[nH]1)NC(=O)[C@H](Cc1cnc[nH]1)NC(=O)[C@H](CC(C)C)NC(=O)[C@H](CC(C)C)NC(=O)[C@H](C)NC(=O)[C@H](CC(N)=O)NC(=O)[C@H](CC(C)C)NC(=O)[C@@H](N)Cc1c[nH]c2ccccc12)C(=O)N[C@@H](C)C(=O)N[C@@H](CCCCN)C(=O)O)C(=O)N[C@@H](C)C(=O)N[C@@H](CCCCN)C(=O)O (I: H-WLNALLHHGL[Nva(4-oxo)]CAK-OH / II: H-WLNALLHHGLNCAK-OH; disulfide I:12-II:12) | – | inactive | – | – | – | – | – | – | – | – | – | –
C[C@H]1[C@H](NC(=O)/C(=N\OC(C)(C)C(=O)O)c2csc(N)n2)C(=O)N1S(=O)(=O)O [AZTREONAM] | – | – | > 64 | 4 (≈ 9.19 µM) | < 1 | 8 (≈ 18.4 µM) | > 64 | > 64 | < 1 | < 1 | > 64 | > 64
CC(C)(O/N=C(\C(=O)N[C@@H]1C(=O)N2C(C(=O)[O-])=C(C[n+]3ccccc3)CS[C@H]12)c1csc(N)n1)C(=O)O [CEFTAZIDIME] | – | – | > 64 | 8 (≈ 14.6 µM) | < 1 | 4 (≈ 7.32 µM) | > 64 | 4 (≈ 7.32 µM) | < 1 | < 1 | > 64 | > 64
CO/N=C(\C(=O)N[C@@H]1C(=O)N2C(C(=O)O)=C(CSc3nc(=O)c(O)nn3C)CS[C@H]12)c1csc(N)n1 [CEFTRIAXONE] | – | – | > 64 | 2 (≈ 3.61 µM) | < 1 | > 64 | 4 (≈ 7.21 µM) | < 1 | < 1 | < 1 | 16 (≈ 28.9 µM) | > 64

Reference: ChEMBL document CHEMBL1275595, “Antimicrobial activity of a halocidin-derived peptide resistant to attacks by proteases” (2010)
